Test results taken from ChEMBL document CHEMBL4311940, “Design, Synthesis, and Biological Evaluation of 4-Methyl Quinazoline Derivatives as Anticancer Agents Simultaneously Targeting Phosphoinositide 3-Kinases and Histone Deacetylases” (J Med Chem, 2019).

How the values were obtained:
THP-1 = test: Antiproliferative activity against human THP1 cells after 96 hrs by MTT assay; assay type: functional, cell-based; conditions: THP-1, 96 h
[1] = Clearance in ICR mouse at 3 mg/kg, iv measured after 0.033 to 24 hrs by LC/MS/MS analysis; assay type: ADME, organism-based; conditions: in vivo
How it was run: (§1)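 ICR mice; iv 3 mg/kg in 10% DMSO/saline (3 mice/group), blood at 0.033, 0.083, 0.25, 0.5, 1, 2, 4, 8, 12, 24 h; po 30 mg/kg as 0.5% cmc/0.3% Tween 80 suspension (5 mice/group), blood at 0.083–24 h. Plasma extracted with acetonitrile, LC/MS/MS; parameters by noncompartmental analysis.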

HCT-116 [2] = test: Induction of apoptosis in human HCT116 cells assessed as necrotic cells at 20 nM after 48 hrs by Annexin V-FITC/propidium iodide staining-based flow cytometric analysis (reference value: 5.23%); assay type: functional
[3] = Mutagenicity in Salmonella typhimurium TA102 at 5 to 500 ug/plate in absence of s9 mix by Ames test; assay type: toxicity; conditions: salmonella enterica subsp. enterica serovar typhimurium
How it was run: (§2)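 Plate incorporation method at 5, 50 and 500 μg/plate, with and without S9 activation. At least three plates per dose, incubated 72 h at 37 °C, revertants counted. Mean revertants compared with vehicle and positive controls.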

HGC-27 = test: Antiproliferative activity against human HGC27 cells after 96 hrs by MTT assay; assay type: functional, cell-based; conditions: HGC-27, 96 h
[4] = Mutagenicity in Salmonella typhimurium TA1535 at 5 to 500 ug/plate in presence of s9 mix by Ames test; assay type: toxicity, subcellular; conditions: salmonella enterica subsp. enterica serovar typhimurium; how it was run: as §2
[5] = biological target: Voltage-gated inwardly rectifying potassium channel KCNH2 (Homo sapiens, UniProt Q12809); test: Inhibition of human ERG stably expressed in CHO cells by whole cell patch clamp method; assay type: cell-based
How it was run: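 CHO cells stably expressing hERG, grown in F-12 (Ham)/GlutaMAX with 10% FBS, penicillin G, blasticidin S and hygromycin B. Expression induced with 1 μg/mL doxycycline, cells cultured 24 h, then recorded by whole-cell patch clamp.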

[6] = Mutagenicity in Salmonella typhimurium TA100 at 5 to 500 ug/plate in absence of s9 mix by Ames test; assay type: toxicity; conditions: salmonella enterica subsp. enterica serovar typhimurium; how it was run: as §2
[7] = biological target: Phosphatidylinositol 4,5-bisphosphate 3-kinase catalytic subunit beta isoform (Homo sapiens, UniProt P42338); test: Inhibition of recombinant human PIK3CB using PIP2 as substrate incubated for 1 hr by ADP-glo assay
How it was run: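 Recombinant PI3Kβ, -γ or -δ, serially diluted compound, PIP2 substrate and ATP combined in kinase buffer. Incubated 1 h at room temperature in the dark, then stopped with ADP-Glo reagent. Luminescence read after kinase detection reagent; IC50 by curve fitting.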

Capan-2 = test: Antiproliferative activity against human Capan2 cells after 96 hrs by MTT assay; assay type: functional, cell-based; conditions: Capan-2, 96 h
[8] = Mutagenicity in Salmonella typhimurium TA100 at 5 to 500 ug/plate in presence of s9 mix by Ames test; assay type: toxicity, subcellular; conditions: salmonella enterica subsp. enterica serovar typhimurium; how it was run: as §2
[9] = Mutagenicity in Salmonella typhimurium TA102 at 5 to 500 ug/plate in presence of s9 mix by Ames test; assay type: toxicity, subcellular; conditions: salmonella enterica subsp. enterica serovar typhimurium; how it was run: as §2
MCF7 = test: Antiproliferative activity against human MCF7 cells after 96 hrs by MTT assay; assay type: functional, cell-based; conditions: MCF7, 96 h
[10] = Mutagenicity in Salmonella typhimurium TA98 at 5 to 500 ug/plate in absence of s9 mix by Ames test; assay type: toxicity; conditions: salmonella enterica subsp. enterica serovar typhimurium; how it was run: as §2
Histone deacetylase 8 = Histone deacetylase 8 (Homo sapiens, UniProt Q9BY41); test: Inhibition of recombinant human full length C-terminal His-tagged HDAC8 expressed in baculovirus infected Sf9 insect cells using Ac-peptide as substrate preincubated for 15 mins followed by substrate addition and measured after 1 hr
How it was run: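 Recombinant HDAC isoforms mixed with serially diluted compound in assay buffer for 15 min at room temperature. Ac-peptide substrate then added and incubated 1 h at room temperature. Signal read on a plate reader; IC50 by curve fitting.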

[11] = Drug concentration in human HCT116 cells assessed per million cells at 25 uM after 1 hr by LC/MS/MS analysis; assay type: ADME, cell-based; conditions: hct-116, 1 h
How it was run: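 HCT116 cells seeded overnight, exposed 1 h to 25 μM compound in 4 wells, washed three times with PBS; one well trypsinized for cell count, three scraped, sonicated, acetonitrile-extracted, LC/MS/MS; nmol per million cells = concentration × total volume / cell number.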

K562 = test: Antiproliferative activity against human K562 cells after 96 hrs by MTT assay; assay type: functional, cell-based; conditions: K562, 96 h
HCT-116 [12] = test: Induction of apoptosis in human HCT116 cells assessed as live cells at 100 nM after 48 hrs by Annexin V-FITC/propidium iodide staining-based flow cytometric analysis (reference value: 89.6%); assay type: functional
[13] = Apparent volume of distribution in ICR mouse at 3 mg/kg, iv measured after 0.033 to 24 hrs by LC/MS/MS analysis; assay type: ADME, organism-based; conditions: in vivo, read-out: Vz; how it was run: as §1
HCT-116 [14] = test: Induction of cell cycle arrest in human HCT116 cells assessed as accumulation at G1 phase at 100 to 500 nM after 24 hrs by propidium iodide/RNase staining-based FACS analysis; assay type: functional
How it was run: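 HCT116 cells cultured overnight in 6-well plates, exposed to compound at various concentrations for 24 h; FxCycle PI/RNase staining and flow cytometry for cell cycle phase distribution.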

Bel-7402 = test: Antiproliferative activity against human Bel7402 cells after 96 hrs by MTT assay; assay type: functional, cell-based; conditions: Bel-7402, 96 h
HCT-116 [15] = test: Induction of apoptosis in human HCT116 cells assessed as late apoptotic cells at 20 nM after 48 hrs by Annexin V-FITC/propidium iodide staining-based flow cytometric analysis (reference value: 3.87%); assay type: functional
[16] = AUC (0 to infinity) in ICR mouse at 3 mg/kg, iv measured after 0.033 to 24 hrs by LC/MS/MS analysis; assay type: ADME, organism-based; parameters: dose 3 mg/kg, time infinity, route intravenous; conditions: in vivo; how it was run: as §1
[17] = Mutagenicity in Salmonella typhimurium TA98 at 5 to 500 ug/plate in presence of s9 mix by Ames test; assay type: toxicity, subcellular; conditions: salmonella enterica subsp. enterica serovar typhimurium; how it was run: as §2
[18] = Mutagenicity in Salmonella typhimurium TA97 at 5 to 500 ug/plate in presence of s9 mix by Ames test; assay type: toxicity, subcellular; conditions: salmonella enterica subsp. enterica serovar typhimurium; how it was run: as §2
HCT-116 [19] = test: Induction of apoptosis in human HCT116 cells assessed as live cells at 20 nM after 48 hrs by Annexin V-FITC/propidium iodide staining-based flow cytometric analysis (reference value: 89.6%); assay type: functional
HCT-116 [20] = test: Induction of apoptosis in human HCT116 cells assessed as necrotic cells at 100 nM after 48 hrs by Annexin V-FITC/propidium iodide staining-based flow cytometric analysis (reference value: 5.23%); assay type: functional
[21] = Oral bioavailability in ICR mouse at 30 mg/kg measured after 0.083 to 24 hrs by LC/MS/MS analysis; assay type: ADME, organism-based; conditions: in vivo
How it was run: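 Male-unspecified ICR mice, 3 per group iv (3 mg/kg in 10% DMSO/saline) and 5 per group po (30 mg/kg in 0.5% cmc/0.3% Tween 80). Blood sampled 0.033 (iv) or 0.083 (po) to 24 h. Plasma extracted with acetonitrile, analysed by LC/MS/MS; noncompartmental analysis.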

NCI-H1299 = test: Antiproliferative activity against human NCI-H1299 cells after 96 hrs by MTT assay; assay type: functional, cell-based; conditions: NCI-H1299, 96 h

Sequence of Histone deacetylase 8 (Q9BY41 whole entry, canonical isoform): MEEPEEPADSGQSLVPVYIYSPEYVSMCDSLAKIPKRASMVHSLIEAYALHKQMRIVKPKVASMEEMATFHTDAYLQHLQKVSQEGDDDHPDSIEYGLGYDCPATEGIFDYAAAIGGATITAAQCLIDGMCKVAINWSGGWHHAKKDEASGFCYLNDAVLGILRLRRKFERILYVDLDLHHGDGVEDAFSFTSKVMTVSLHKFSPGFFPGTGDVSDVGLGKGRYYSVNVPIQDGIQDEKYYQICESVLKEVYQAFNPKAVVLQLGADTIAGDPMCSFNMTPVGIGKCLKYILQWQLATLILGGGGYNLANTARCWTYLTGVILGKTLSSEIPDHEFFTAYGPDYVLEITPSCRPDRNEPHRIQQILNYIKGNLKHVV
Sequence of Phosphatidylinositol 4,5-bisphosphate 3-kinase catalytic subunit beta isoform (P42338 whole entry, canonical isoform): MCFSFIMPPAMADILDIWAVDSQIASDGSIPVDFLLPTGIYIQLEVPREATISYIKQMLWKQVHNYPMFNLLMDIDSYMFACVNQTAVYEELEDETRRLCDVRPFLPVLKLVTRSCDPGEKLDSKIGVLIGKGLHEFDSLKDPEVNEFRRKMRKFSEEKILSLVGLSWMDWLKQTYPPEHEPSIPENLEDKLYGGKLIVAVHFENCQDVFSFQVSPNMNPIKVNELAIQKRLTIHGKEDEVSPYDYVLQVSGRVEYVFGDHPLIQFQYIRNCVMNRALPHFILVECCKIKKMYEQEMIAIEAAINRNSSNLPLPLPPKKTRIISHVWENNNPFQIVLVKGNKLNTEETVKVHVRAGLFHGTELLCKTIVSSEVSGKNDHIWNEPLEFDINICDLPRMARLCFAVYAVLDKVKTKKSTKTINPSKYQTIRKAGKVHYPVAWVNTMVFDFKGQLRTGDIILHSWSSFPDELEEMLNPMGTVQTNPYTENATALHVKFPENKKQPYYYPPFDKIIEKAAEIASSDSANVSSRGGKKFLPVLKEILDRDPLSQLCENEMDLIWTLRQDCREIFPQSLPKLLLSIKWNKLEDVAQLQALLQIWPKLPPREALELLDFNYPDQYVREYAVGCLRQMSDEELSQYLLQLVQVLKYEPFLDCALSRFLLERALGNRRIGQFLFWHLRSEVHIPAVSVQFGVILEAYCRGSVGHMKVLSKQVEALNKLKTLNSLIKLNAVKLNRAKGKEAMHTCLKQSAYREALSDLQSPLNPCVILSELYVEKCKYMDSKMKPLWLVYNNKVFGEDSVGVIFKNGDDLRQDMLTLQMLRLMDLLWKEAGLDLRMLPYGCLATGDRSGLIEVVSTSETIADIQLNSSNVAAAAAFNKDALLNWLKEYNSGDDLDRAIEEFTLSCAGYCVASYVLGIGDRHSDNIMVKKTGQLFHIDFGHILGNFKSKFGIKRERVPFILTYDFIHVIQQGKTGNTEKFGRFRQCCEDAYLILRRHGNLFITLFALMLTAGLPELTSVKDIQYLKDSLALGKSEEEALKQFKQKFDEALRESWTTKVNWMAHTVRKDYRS
Sequence of Voltage-gated inwardly rectifying potassium channel KCNH2 (Q12809 whole entry): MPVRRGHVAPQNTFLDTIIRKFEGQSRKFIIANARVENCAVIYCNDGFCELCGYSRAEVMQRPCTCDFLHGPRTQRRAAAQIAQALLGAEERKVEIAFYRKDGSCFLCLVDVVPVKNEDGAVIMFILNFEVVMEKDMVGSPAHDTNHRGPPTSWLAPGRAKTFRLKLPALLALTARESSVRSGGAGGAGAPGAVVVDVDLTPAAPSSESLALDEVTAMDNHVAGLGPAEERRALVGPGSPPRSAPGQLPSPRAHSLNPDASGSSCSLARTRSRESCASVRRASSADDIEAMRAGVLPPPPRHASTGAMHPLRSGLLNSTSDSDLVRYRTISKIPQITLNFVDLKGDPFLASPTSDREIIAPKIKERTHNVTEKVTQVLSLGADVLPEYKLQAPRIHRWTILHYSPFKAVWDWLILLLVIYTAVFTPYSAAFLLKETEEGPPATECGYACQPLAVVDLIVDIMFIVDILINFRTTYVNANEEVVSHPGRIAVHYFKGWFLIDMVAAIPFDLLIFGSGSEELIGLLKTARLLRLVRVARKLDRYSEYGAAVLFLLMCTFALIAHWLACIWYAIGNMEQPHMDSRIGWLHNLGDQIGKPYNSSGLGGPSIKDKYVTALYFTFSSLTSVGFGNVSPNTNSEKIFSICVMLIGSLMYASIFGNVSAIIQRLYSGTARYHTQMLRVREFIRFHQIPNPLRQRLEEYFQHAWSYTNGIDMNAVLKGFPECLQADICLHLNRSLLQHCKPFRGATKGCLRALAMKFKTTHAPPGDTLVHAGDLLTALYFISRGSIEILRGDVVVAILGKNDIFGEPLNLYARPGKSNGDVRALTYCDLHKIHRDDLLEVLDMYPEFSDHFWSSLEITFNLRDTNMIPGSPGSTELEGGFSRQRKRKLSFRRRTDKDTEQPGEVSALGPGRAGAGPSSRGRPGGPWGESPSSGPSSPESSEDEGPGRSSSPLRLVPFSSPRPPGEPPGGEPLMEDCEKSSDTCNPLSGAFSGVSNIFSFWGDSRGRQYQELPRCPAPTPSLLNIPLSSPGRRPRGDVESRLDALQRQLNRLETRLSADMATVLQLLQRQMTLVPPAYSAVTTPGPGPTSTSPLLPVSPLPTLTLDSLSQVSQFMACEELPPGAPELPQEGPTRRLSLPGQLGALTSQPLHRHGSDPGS

SMILES	IC50 (THP-1)	clearance [1]	Activity (HCT-116 [2])	Activity [3]	IC50 (HGC-27)	Activity [4]	IC50 [5]	Activity [6]	IC50 [7]	IC50 (Capan-2)	Activity [8]	Activity [9]	IC50 (MCF7)	Activity [10]	IC50 (Histone deacetylase 8)	Drug metabolism [11]	IC50 (K562)	Activity (HCT-116 [12])	Vd [13]	Activity (HCT-116 [14])	other results
COc1ccc(-c2cc(OCCN(C)c3ncc(C(=O)NO)cn3)c3ncnc(C)c3c2)cn1	910 nM	352 mL/min/kg	5.97%	Non-Toxic	14 nM	Non-Toxic	> 30000 nM	Non-Toxic	279 nM	270 nM	Non-Toxic	Non-Toxic	1100 nM	Non-Toxic	12 nM	Metabolite_Detected	1200 nM	70.2%	50 L/kg	Dose-dependent effect	IC50 (Bel-7402): 1600 nM; Activity (HCT-116 [15]): 5.89%; AUC [16]: 143 ng·h/mL; Activity [17]: Non-Toxic; Activity [18]: Non-Toxic; Activity (HCT-116 [19]): 83.6%; Activity (HCT-116 [20]): 2.99%; F [21]: 1.7%; IC50 (NCI-H1299): 180 nM
COc1ncc(-c2cc(OCCCCCCC(=O)NO)c3ncnc(C)c3c2)cc1F	5400 nM	90 mL/min/kg	4.1%	Non-Toxic	110 nM	Non-Toxic	> 30000 nM	Non-Toxic	101 nM	430 nM	Non-Toxic	Non-Toxic	2000 nM	Non-Toxic	18 nM	Metabolite_Detected	6800 nM	80.8%	2.57 L/kg	Dose-dependent effect	IC50 (Bel-7402): 5200 nM; Activity (HCT-116 [15]): 5.48%; AUC(0-inf) ([16]; ICR): 558 ng·h/mL; Activity [17]: Non-Toxic; Activity [18]: Non-Toxic; Activity (HCT-116 [19]): 88.6%; Activity (HCT-116 [20]): 4.64%; bioavailability ([21]; ICR): 4.2%; IC50 (NCI-H1299): 1000 nM
